# Tested on: Hepatitis C virus
# Experiment: Antiviral activity against HCV by genotype 1 replicon based cellular assay
# Assay type: functional, Hepacivirus hominis
# Conditions: not given; call rule not given here
row,EC90 [nM],SMILES
1,400,CC(C)(C)OC(=O)[C@@H](NC(=O)N[C@H]1CCCCCCCCCC[C@@H](C(=O)C(N)=O)NC(=O)[C@@H]2[C@H]3[C@@H](CN2C1=O)C3(C)C)C(C)(C)C
2,60,C=CCNC(=O)C(=O)[C@@H]1CCCCCCCCC[C@H](NC(=O)N[C@H](CN(C)S(=O)(=O)N(C)C)C(C)(C)C)C(=O)N2C[C@@H]3[C@H]([C@H]2C(=O)N1)C3(C)C
3,55,C=CCNC(=O)C(=O)[C@@H]1CCCCCCCCC[C@H](NC(=O)N[C@H](CN(C)S(C)(=O)=O)C(C)(C)C)C(=O)N2C[C@@H]3[C@H]([C@H]2C(=O)N1)C3(C)C
4,280,C=CCNC(=O)C(=O)[C@@H]1CCCCCCCCC[C@H](NC(=O)N[C@H](C(=O)C2CC2)C2CCCCC2)C(=O)N2C[C@@H]3[C@H]([C@H]2C(=O)N1)C3(C)C
5,90,"C=CCNC(=O)C(=O)[C@@H]1CCCCCCCCC[C@H](NC(=O)N[C@H](CN(C)S(=O)(=O)c2ccccn2)C(C)(C)C)C(=O)N2CC3C([C@H]2C(=O)N1)C3(C)C (single isomer, unassigned)"

# Continued, molecule first:
row,SMILES,EC90 [nM]
1,C=CCNC(=O)C(=O)[C@@H]1CCCCCCCCC[C@H](NC(=O)N[C@H](CN2Cc3sccc3S2(=O)=O)C(C)(C)C)C(=O)N2C[C@@H]3[C@H]([C@H]2C(=O)N1)C3(C)C,150
2,CN(C)C(=O)[C@@H](NC(=O)CNC(=O)C(=O)[C@@H]1CCCCCCCCCC[C@H](NC(=O)NC(C)(C)C)C(=O)N2C[C@@H]3[C@H]([C@H]2C(=O)N1)C3(C)C)c1ccccc1,1000
3,C=CCNC(=O)C(=O)[C@@H]1CCCCCCCCC[C@H](NC(=O)N[C@H](CN2CCC(C)(C)CC2=O)C(C)(C)C)C(=O)N2C[C@@H]3[C@H]([C@H]2C(=O)N1)C3(C)C,20
4,CN(C[C@@H](NC(=O)N[C@H]1CCCCCCCCC[C@@H](C(=O)C(N)=O)NC(=O)[C@@H]2[C@H]3[C@@H](CN2C1=O)C3(C)C)C(C)(C)C)S(=O)(=O)c1cccs1,70
5,CC(C)(C)OC(=O)N[C@H]1CCCCCCCCCC[C@@H](C(=O)C(=O)NCC(=O)NCc2ccccc2)NC(=O)[C@@H]2[C@H]3[C@@H](CN2C1=O)C3(C)C,2000
6,CC(C)(C)NC(=O)N[C@H]1CCCCCCCCCC[C@@H](C(=O)C(N)=O)NC(=O)[C@H]2[C@H]3[C@@H](CN2C1=O)C3(C)C,1000
7,"C=CCNC(=O)C(=O)[C@@H]1CCCCCCCCC[C@H](NC(=O)N[C@H](CN2C(=O)CN(C)CC2=O)C(C)(C)C)C(=O)N2CC3C([C@H]2C(=O)N1)C3(C)C (single isomer, unassigned)",30
8,"CN(C)C(=O)[C@@H](NC(=O)CNC(=O)C(=O)[C@@H]1CCCCCCCCCC[C@H](NC(=O)OC(C)(C)C)C(=O)N2CC3C([C@H]2C(=O)N1)C3(C)C)c1ccccc1 (single isomer, unassigned)",600
9,"C=CCNC(=O)C(=O)[C@@H]1CCCCCCCCC[C@H](NC(=O)N[C@H](CN2C(=O)CC(C)(C)CC2=O)C(C)(C)C)C(=O)N2CC3C([C@H]2C(=O)N1)C3(C)C (single isomer, unassigned)",20
10,"CN(C)C(=O)[C@@H](NC(=O)CNC(=O)C(=O)[C@@H]1CCCC/C=C/CCCC[C@H](NC(=O)OC(C)(C)C)C(=O)N2CC3C([C@H]2C(=O)N1)C3(C)C)c1ccccc1 (single isomer, unassigned)",300

# Tested on: not listed separately
# Experiment: AUC (0 to 6 hrs) in rat at 5 mg/kg, po
# Assay type: ADME, organism-based
# Parameters: time < 6 hr, dose 5 mg/kg, route oral
# Conditions: plasma
# Procedure, shortened: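 Rapid rat plasma-level assay with oral dosing at 5 mg/kg in 0.4% HPMC; plasma exposure expressed as AUC.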
row,AUC(0-t) at 6 h [µM·h],SMILES
1,1.04,C=CCNC(=O)C(=O)[C@@H]1CCCCCCCCC[C@H](NC(=O)N[C@H](CN(C)S(=O)(=O)N(C)C)C(C)(C)C)C(=O)N2C[C@@H]3[C@H]([C@H]2C(=O)N1)C3(C)C

# Molecular target: not listed separately
# Experiment: Binding affinity to HCV NS3 protease
# Parameters: species or system Hepacivirus hominis
# Conditions: not given
row,Ki [nM],SMILES
1,37,CC(C)(C)OC(=O)[C@@H](NC(=O)N[C@H]1CCCCCCCCCC[C@@H](C(=O)C(N)=O)NC(=O)[C@@H]2[C@H]3[C@@H](CN2C1=O)C3(C)C)C(C)(C)C
2,13,C=CCNC(=O)C(=O)[C@@H]1CCCCCCCCC[C@H](NC(=O)N[C@H](CN(C)S(=O)(=O)N(C)C)C(C)(C)C)C(=O)N2C[C@@H]3[C@H]([C@H]2C(=O)N1)C3(C)C
3,3,C=CCNC(=O)C(=O)[C@@H]1CCCCCCCCC[C@H](NC(=O)N[C@H](CN(C)S(C)(=O)=O)C(C)(C)C)C(=O)N2C[C@@H]3[C@H]([C@H]2C(=O)N1)C3(C)C
4,6,C=CCNC(=O)C(=O)[C@@H]1CCCCCCCCC[C@H](NC(=O)N[C@H](C(=O)C2CC2)C2CCCCC2)C(=O)N2C[C@@H]3[C@H]([C@H]2C(=O)N1)C3(C)C
5,7,"C=CCNC(=O)C(=O)[C@@H]1CCCCCCCCC[C@H](NC(=O)N[C@H](CN(C)S(=O)(=O)c2ccccn2)C(C)(C)C)C(=O)N2CC3C([C@H]2C(=O)N1)C3(C)C (single isomer, unassigned)"

# Second part, the molecule before the results:
row,SMILES,Ki [nM]
1,C=CCNC(=O)C(=O)[C@@H]1CCCCCCCCC[C@H](NC(=O)N[C@H](CN2Cc3sccc3S2(=O)=O)C(C)(C)C)C(=O)N2C[C@@H]3[C@H]([C@H]2C(=O)N1)C3(C)C,7
2,CN(C)C(=O)[C@@H](NC(=O)CNC(=O)C(=O)[C@@H]1CCCCCCCCCC[C@H](NC(=O)NC(C)(C)C)C(=O)N2C[C@@H]3[C@H]([C@H]2C(=O)N1)C3(C)C)c1ccccc1,6
3,C=CCNC(=O)C(=O)[C@@H]1CCCCCCCCC[C@H](NC(=O)N[C@H](CN2CCC(C)(C)CC2=O)C(C)(C)C)C(=O)N2C[C@@H]3[C@H]([C@H]2C(=O)N1)C3(C)C,2
4,CN(C[C@@H](NC(=O)N[C@H]1CCCCCCCCC[C@@H](C(=O)C(N)=O)NC(=O)[C@@H]2[C@H]3[C@@H](CN2C1=O)C3(C)C)C(C)(C)C)S(=O)(=O)c1cccs1,2
5,CC(C)(C)OC(=O)N[C@H]1CCCCCCCCCC[C@@H](C(=O)C(=O)NCC(=O)NCc2ccccc2)NC(=O)[C@@H]2[C@H]3[C@@H](CN2C1=O)C3(C)C,89
6,CC(C)(C)NC(=O)N[C@H]1CCCCCCCCCC[C@@H](C(=O)C(N)=O)NC(=O)[C@H]2[C@H]3[C@@H](CN2C1=O)C3(C)C,59
7,"C=CCNC(=O)C(=O)[C@@H]1CCCCCCCCC[C@H](NC(=O)N[C@H](CN2C(=O)CN(C)CC2=O)C(C)(C)C)C(=O)N2CC3C([C@H]2C(=O)N1)C3(C)C (single isomer, unassigned)",4
8,"CN(C)C(=O)[C@@H](NC(=O)CNC(=O)C(=O)[C@@H]1CCCCCCCCCC[C@H](NC(=O)OC(C)(C)C)C(=O)N2CC3C([C@H]2C(=O)N1)C3(C)C)c1ccccc1 (single isomer, unassigned)",6
9,"C=CCNC(=O)C(=O)[C@@H]1CCCCCCCCC[C@H](NC(=O)N[C@H](CN2C(=O)CC(C)(C)CC2=O)C(C)(C)C)C(=O)N2CC3C([C@H]2C(=O)N1)C3(C)C (single isomer, unassigned)",2
10,"CN(C)C(=O)[C@@H](NC(=O)CNC(=O)C(=O)[C@@H]1CCCC/C=C/CCCC[C@H](NC(=O)OC(C)(C)C)C(=O)N2CC3C([C@H]2C(=O)N1)C3(C)C)c1ccccc1 (single isomer, unassigned)",5

# Tested on: not listed separately
# Experiment: Ratio of Ki for human neutrophil elastase to Ki for HCV NS3 protease
# Conditions: not given
# Procedure, shortened: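 Selectivity index: Ki* against human neutrophil elastase divided by Ki* against HCV NS3 protease, both from enzyme binding measurements.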
row,Ratio Ki,SMILES
1,980,CN(C)C(=O)[C@@H](NC(=O)CNC(=O)C(=O)[C@@H]1CCCCCCCCCC[C@H](NC(=O)NC(C)(C)C)C(=O)N2C[C@@H]3[C@H]([C@H]2C(=O)N1)C3(C)C)c1ccccc1
2,780,"CN(C)C(=O)[C@@H](NC(=O)CNC(=O)C(=O)[C@@H]1CCCCCCCCCC[C@H](NC(=O)OC(C)(C)C)C(=O)N2CC3C([C@H]2C(=O)N1)C3(C)C)c1ccccc1 (single isomer, unassigned)"
3,1400,"CN(C)C(=O)[C@@H](NC(=O)CNC(=O)C(=O)[C@@H]1CCCC/C=C/CCCC[C@H](NC(=O)OC(C)(C)C)C(=O)N2CC3C([C@H]2C(=O)N1)C3(C)C)c1ccccc1 (single isomer, unassigned)"

# Tested on: Rattus norvegicus
# Experiment: (§1) AUC (0 to 6 hrs) in rat at 10 mg/kg, po
# Assay type: ADME, organism-based, Plasma
# Parameters: time < 6 hr, dose 10 mg/kg, route oral
# Conditions: in vivo, 6 h
# Procedure, shortened: (§2)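 Rapid rat assay: oral dosing at 10 mg/kg in 0.4% HPMC. Blood drawn periodically and pooled; plasma AUC calculated over 0–6 h.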
row,Activity,SMILES
1,Not Active,C=CCNC(=O)C(=O)[C@@H]1CCCCCCCCC[C@H](NC(=O)N[C@H](C(=O)C2CC2)C2CCCCC2)C(=O)N2C[C@@H]3[C@H]([C@H]2C(=O)N1)C3(C)C

# Tested on: not listed separately
# Experiment: as §1
# Assay type: ADME, organism-based, Plasma
# Parameters: time < 6 hr, dose 10 mg/kg, route oral
# Conditions: plasma
# Procedure, shortened: as §2
row,AUC(0-t) at 6 h [µM·h],SMILES
1,0.36,C=CCNC(=O)C(=O)[C@@H]1CCCCCCCCC[C@H](NC(=O)N[C@H](CN(C)S(C)(=O)=O)C(C)(C)C)C(=O)N2C[C@@H]3[C@H]([C@H]2C(=O)N1)C3(C)C
2,0.84,"C=CCNC(=O)C(=O)[C@@H]1CCCCCCCCC[C@H](NC(=O)N[C@H](CN(C)S(=O)(=O)c2ccccn2)C(C)(C)C)C(=O)N2CC3C([C@H]2C(=O)N1)C3(C)C (single isomer, unassigned)"

# The remaining lines, values behind:
row,SMILES,AUC(0-t) at 6 h [µM·h]
1,C=CCNC(=O)C(=O)[C@@H]1CCCCCCCCC[C@H](NC(=O)N[C@H](CN2Cc3sccc3S2(=O)=O)C(C)(C)C)C(=O)N2C[C@@H]3[C@H]([C@H]2C(=O)N1)C3(C)C,0.84
2,C=CCNC(=O)C(=O)[C@@H]1CCCCCCCCC[C@H](NC(=O)N[C@H](CN2CCC(C)(C)CC2=O)C(C)(C)C)C(=O)N2C[C@@H]3[C@H]([C@H]2C(=O)N1)C3(C)C,1.5
3,"C=CCNC(=O)C(=O)[C@@H]1CCCCCCCCC[C@H](NC(=O)N[C@H](CN2C(=O)CN(C)CC2=O)C(C)(C)C)C(=O)N2CC3C([C@H]2C(=O)N1)C3(C)C (single isomer, unassigned)",0.28
4,"C=CCNC(=O)C(=O)[C@@H]1CCCCCCCCC[C@H](NC(=O)N[C@H](CN2C(=O)CC(C)(C)CC2=O)C(C)(C)C)C(=O)N2CC3C([C@H]2C(=O)N1)C3(C)C (single isomer, unassigned)",1.1

# Reference: ChEMBL document CHEMBL1139369, “Discovery and structure-activity relationship of P1-P3 ketoamide derived macrocyclic inhibitors of hepatitis C virus NS3 protease” (J Med Chem, 2009)
